Legend:
MCF7 = assay: Cytotoxicity against human MCF7 cells after 3 days by MTT assay; type: functional, cell-based; details: MCF7, 72 h
Summary of the method: (§1)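 Cells were cultured per supplier instructions at 2–4 × 10⁴ cells/well in medium with 10% (v/v) FBS, overnight at 37 °C under 5% CO₂. Compounds were then added, and after 3 days MTT was added to 0.5 mg/mL final for 4 h. Medium was replaced for solubilization with glycine pH 10.5. Doxorubicin was the positive control, and IC₅₀ values were derived.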

[1] = Cytotoxicity against human ChaGo cells after 3 days by MTT assay; type: functional, cell-based; details: 72 h; summary of the method: as §1
[2] = target: DNA topoisomerase 2-alpha (Homo sapiens) (UniProt P11388); assay: Inhibition of human topoisomerase 2alpha-mediated relaxation of supercoiled pBR322 at 100 uM after 30 mins by electrophoresis analysis
NCI-H187 = assay: Cytotoxicity against human NCI-H187 cells after 3 days by MTT assay; type: functional, cell-based; details: NCI-H187, 72 h; summary of the method: as §1
HepG2 = assay: Cytotoxicity against human HepG2 cells after 3 days by MTT assay; type: functional, cell-based; details: HepG2, 72 h; summary of the method: as §1
SW-620 = assay: Cytotoxicity against human SW620 cells after 3 days by MTT assay; type: functional, cell-based; details: SW-620, 72 h; summary of the method: as §1
KB = assay: Cytotoxicity against human KB cells after 3 days by MTT assay; type: functional, cell-based; details: 72 h; summary of the method: as §1
[3] = Cytotoxicity against human KATO cells after 3 days by MTT assay; type: functional, cell-based; details: 72 h; summary of the method: as §1
BT-474 = assay: Cytotoxicity against human BT474 cells after 3 days by MTT assay; type: functional, cell-based; details: BT-474, 72 h; summary of the method: as §1
Nucleic Acid [4] = assay: Binding affinity to calf thymus DNA assessed as increase in melting temperature (reference value: 56.4 degC); type: nucleic-acid assay; details: Bos taurus
Nucleic Acid [5] = assay: Binding affinity to calf thymus DNA assessed as change in melting temperature; type: nucleic-acid assay; details: Bos taurus
[6] = target: DNA topoisomerase 2-alpha (Homo sapiens) (UniProt P11388); assay: Inhibition of human topoisomerase 2alpha-mediated relaxation of supercoiled pBR322 at 20 uM after 30 mins by electrophoresis analysis

DNA topoisomerase 2-alpha (Homo sapiens), sequence (P11388 whole entry): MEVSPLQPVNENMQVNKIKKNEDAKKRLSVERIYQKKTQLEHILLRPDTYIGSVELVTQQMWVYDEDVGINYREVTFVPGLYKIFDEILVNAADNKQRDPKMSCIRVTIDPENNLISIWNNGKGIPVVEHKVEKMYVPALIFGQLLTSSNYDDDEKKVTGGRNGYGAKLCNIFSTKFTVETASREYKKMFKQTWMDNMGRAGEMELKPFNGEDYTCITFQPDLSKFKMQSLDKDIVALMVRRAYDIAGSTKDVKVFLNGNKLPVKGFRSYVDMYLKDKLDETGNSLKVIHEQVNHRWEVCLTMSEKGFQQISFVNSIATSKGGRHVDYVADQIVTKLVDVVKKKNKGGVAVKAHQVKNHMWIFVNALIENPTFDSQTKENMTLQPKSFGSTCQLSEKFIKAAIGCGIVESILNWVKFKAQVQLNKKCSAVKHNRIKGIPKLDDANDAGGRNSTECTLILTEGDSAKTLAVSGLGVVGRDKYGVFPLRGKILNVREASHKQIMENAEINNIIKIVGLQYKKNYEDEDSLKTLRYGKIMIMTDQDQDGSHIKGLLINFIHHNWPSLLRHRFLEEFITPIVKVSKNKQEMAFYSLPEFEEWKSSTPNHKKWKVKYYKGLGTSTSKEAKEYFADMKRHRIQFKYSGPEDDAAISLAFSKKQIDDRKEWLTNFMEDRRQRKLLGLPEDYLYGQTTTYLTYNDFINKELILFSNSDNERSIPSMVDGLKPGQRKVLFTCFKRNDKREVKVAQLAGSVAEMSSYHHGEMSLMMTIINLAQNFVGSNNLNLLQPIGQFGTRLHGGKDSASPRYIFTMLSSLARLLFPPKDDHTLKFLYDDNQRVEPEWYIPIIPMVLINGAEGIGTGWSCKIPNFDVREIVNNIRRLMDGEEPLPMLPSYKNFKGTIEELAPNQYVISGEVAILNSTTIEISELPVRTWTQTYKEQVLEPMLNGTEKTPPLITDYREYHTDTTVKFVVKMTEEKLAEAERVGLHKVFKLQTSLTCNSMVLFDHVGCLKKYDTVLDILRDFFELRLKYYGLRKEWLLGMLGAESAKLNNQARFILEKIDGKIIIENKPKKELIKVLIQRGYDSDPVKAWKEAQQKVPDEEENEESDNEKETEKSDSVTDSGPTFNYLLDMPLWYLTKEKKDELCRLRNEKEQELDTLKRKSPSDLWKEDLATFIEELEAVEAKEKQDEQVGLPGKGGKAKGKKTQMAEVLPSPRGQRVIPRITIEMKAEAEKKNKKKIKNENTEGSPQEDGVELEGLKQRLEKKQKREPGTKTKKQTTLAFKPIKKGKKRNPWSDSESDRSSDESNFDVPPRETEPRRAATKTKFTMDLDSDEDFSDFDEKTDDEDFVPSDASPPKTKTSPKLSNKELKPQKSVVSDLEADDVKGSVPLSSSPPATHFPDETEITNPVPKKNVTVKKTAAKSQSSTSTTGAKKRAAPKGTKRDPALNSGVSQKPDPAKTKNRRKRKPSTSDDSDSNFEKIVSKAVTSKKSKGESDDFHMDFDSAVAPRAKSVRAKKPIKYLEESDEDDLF

inhibition [2]	Tm (Nucleic Acid [4])	ΔTm (Nucleic Acid [5])	inhibition [6]	Compound	IC50 (MCF7)	IC50 [1]	IC50 (NCI-H187)	IC50 (HepG2)	IC50 (SW-620)	IC50 (KB)	IC50 [3]	IC50 (BT-474)
72.1%	57.3 °C			COc1cc(O)c2c(c1)O[C@@H]1COc3cc(OC)c(OC)cc3[C@]1(O)C2=O	23.7 µM	> 100 µM	3.12 µM	> 100 µM	> 100 µM	13.3 µM	> 100 µM	> 100 µM
49.1%				COc1cc(OCC(O)CN(CCO)CCO)c2c(c1)O[C@@H]1COc3cc(OC)c(OC)cc3[C@]1(O)C2=O (stereo not given in full)	> 100 µM	> 100 µM	> 100 µM	> 100 µM	> 100 µM	> 100 µM	> 100 µM	> 100 µM
68.3%	59.3 °C	2 °C		COc1cc(OCC2CO2)c2c(c1)O[C@@H]1COc3cc(OC)c(OC)cc3[C@]1(O)C2=O (mixture of isomers)	5.63 µM	0.57 µM	27.8 µM	0.55 µM	0.38 µM	32.9 µM	0.63 µM	0.45 µM
58.3%				COc1cc(OCC(O)CCl)c2c(c1)O[C@@H]1COc3cc(OC)c(OC)cc3[C@]1(O)C2=O (mixture of isomers)	24.9 µM	> 100 µM	6.61 µM	0.81 µM	1.09 µM	14.8 µM	1.09 µM	1.57 µM
38.8%				COc1cc(OCC(O)CO)c2c(c1)O[C@@H]1COc3cc(OC)c(OC)cc3[C@]1(O)C2=O (mixture of isomers)	> 100 µM	> 100 µM	13.9 µM	> 100 µM	8.04 µM	13.4 µM	> 100 µM	> 100 µM
58.4%				COCC(O)COc1cc(OC)cc2c1C(=O)[C@@]1(O)c3cc(OC)c(OC)cc3OC[C@H]1O2 (mixture of isomers)	> 100 µM	> 100 µM	11.7 µM	> 100 µM	> 100 µM	46.9 µM	> 100 µM	> 100 µM
93.5%	65.1 °C	7.8 °C	47.1%	COc1cc(OCC(O)CN2CCOCC2)c2c(c1)O[C@@H]1COc3cc(OC)c(OC)cc3[C@]1(O)C2=O (mixture of isomers)	31.7 µM	0.61 µM	2.93 µM	0.61 µM	0.73 µM	26.5 µM	> 100 µM	0.34 µM
77.1%	66.1 °C	8.8 °C		COc1cc(OCC(O)CNCCN2CCOCC2)c2c(c1)O[C@@H]1COc3cc(OC)c(OC)cc3[C@]1(O)C2=O (mixture of isomers)	36.8 µM	40.2 µM	4.7 µM	0.56 µM	0.54 µM	26.3 µM	1.94 µM	0.45 µM
54.2%				COc1cc(OCC(O)CN2CCC(=O)CC2)c2c(c1)O[C@@H]1COc3cc(OC)c(OC)cc3[C@]1(O)C2=O (mixture of isomers)	48.6 µM	> 100 µM	> 100 µM	> 100 µM	> 100 µM	> 100 µM	> 100 µM	> 100 µM
81.7%	68 °C	10.7 °C		COc1cc(OCC(O)CNCc2ccccc2)c2c(c1)O[C@@H]1COc3cc(OC)c(OC)cc3[C@]1(O)C2=O (mixture of isomers)	34.6 µM	31 µM	35.5 µM	0.72 µM	0.59 µM	32.3 µM	0.67 µM	0.62 µM
66.7%				COc1cc(OCC(O)CNCCc2ccccc2)c2c(c1)O[C@@H]1COc3cc(OC)c(OC)cc3[C@]1(O)C2=O (mixture of isomers)	3.05 µM	> 100 µM	13.6 µM	> 100 µM	> 100 µM	23.5 µM	> 100 µM	> 100 µM
60.4%				COc1cc(OCC(O)CNCC(O)c2ccccc2)c2c(c1)O[C@@H]1COc3cc(OC)c(OC)cc3[C@]1(O)C2=O (mixture of isomers)		> 100 µM	22.1 µM	> 100 µM	> 100 µM	46.4 µM	> 100 µM	> 100 µM
72.1%				COc1cccc2c1C(=O)c1c(O)c3c(c(O)c1C2=O)C[C@@](O)(C(=O)CO)C[C@@H]3O[C@H]1C[C@H](N)[C@H](O)[C@H](C)O1 [DOXORUBICIN]		0.83 µM	0.03 µM	0.26 µM	0.23 µM	2.01 µM	0.33 µM	0.07 µM
